Active and inactive are the calls of the source. The calls are words filed in the database; no cut-off is given here.

The subject of one assay is PC-3. Put plainly: Anticancer activity against human PC3 cells xenografted in sc dosed SCID mouse assessed as inhibition of tumor growth at 80 mg/kg, ip qd for 14 days. In kind it is functional. The following applies: PC-3, sc, 336 h. The gist of the method: (§1)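 PC-3 xenografts in SCID mice; calipers tracked tumor volume once palpable, and dosing began at an average volume of ~50–100 mm³. Groups of 5 mice received one intraperitoneal dose daily for 14 days, formulated in 15% PEG 400, 5% EtOH and 80% H₂O, alongside a vehicle-only group. Tumor size and body weight were recorded every two days for 28 days; tumor size given as mean ± S.E.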
On the technique in general: In xenograft studies the graft and the host belong to different species.
Broadly, the inhibition in vivo is the share of the control response that was lost under treatment. Regarding `O=C(O[C@@H]1Cc2c(O)cc(O)cc2O[C@@H]1c1cc(O)c(O)c(O)c1)c1cc(O)c(O)c(O)c1` [EPIGALOCATECHIN GALLATE], the inhibition in vivo at 80 mg/kg is 32%.

The subject of a further assay is PC-3. Put plainly: Anticancer activity against human PC3 cells xenografted in sc dosed SCID mouse assessed as inhibition of tumor growth at 20 mg/kg, ip qd for 14 days. In kind it is functional.
Conditions: not given
The method in brief:
as §1
One may read the inhibition as the drop in the measured response relative to a control, in per cent. Regarding `O=C(O[C@@H]1Cc2c(O)cc(O)cc2O[C@@H]1c1cc(O)c(O)c(O)c1)c1cc(O)c(O)c(O)c1` [EPIGALOCATECHIN GALLATE], the inhibition entry was “inactive”.

The same assay, now with this note: PC-3, sc, 336 h, route subcutaneous.
Take `CCCCCC/C=C\CCCCCCCC(=O)O[C@@H]1Cc2c(O)cc(O)cc2O[C@@H]1c1cc(O)c(O)c(O)c1`: the inhibition in vivo at 20 mg/kg is 38%.

For the next assay, the species on record is Rattus norvegicus. Put plainly: Inhibition of rat liver microsomal Steroid 5-alpha-reductase at 5 uM after 30 mins by scintillation counting.
Conditions: not given
The gist of the method:
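Rat liver microsomal 5α-reductase (types 1 and 2) was incubated with 35 nM [³H]testosterone, 1.0 mM NADPH, 1 mM DTT and 40 mM potassium phosphate pH 6.5. Steroids were separated by TLC and the spots extracted with ethyl acetate for scintillation counting. Percent inhibition was taken at a single fixed test concentration.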
(Liver microsomes are a subcellular fraction often used to study metabolism.)
As for `CCCCCCCCCCCCCCCCCCCCCC(=O)O[C@@H]1Cc2c(O)cc(O)cc2O[C@@H]1c1cc(O)c(O)c(O)c1`, the inhibition came out at 28.3%.

`CCCC(=O)O[C@@H]1Cc2c(O)cc(O)cc2O[C@@H]1c1cc(O)c(O)c(O)c1` returned an inhibition of 35%.

Take `COc1cc(OC)c2c(c1)O[C@H](c1cc(OC)c(OC)c(OC)c1)[C@H](OC(=O)c1cc(OC)c(OC)c(OC)c1)C2`: the inhibition came out at 8.4%.

`O=C(Nc1ccc2ccccc2c1)O[C@@H]1Cc2c(O)cc(O)cc2O[C@@H]1c1cc(O)c(O)c(O)c1` showed an inhibition of 28.7%.

With `O=C(Nc1ccc(Cl)cc1)O[C@@H]1Cc2c(O)cc(O)cc2O[C@@H]1c1cc(O)c(O)c(O)c1`, the inhibition was found to be 19.1%.

`CC(=O)O[C@@H]1Cc2c(O)cc(O)cc2O[C@@H]1c1cc(O)c(O)c(O)c1` gave an inhibition of 3%.

For the compound `CC(=O)Oc1cc(OC(C)=O)c2c(c1)O[C@H](c1cc(OC(C)=O)c(OC(C)=O)c(OC(C)=O)c1)[C@H](OC(=O)c1cc(OC(C)=O)c(OC(C)=O)c(OC(C)=O)c1)C2`, the inhibition came to 0.5%.

Take `Cc1ccc(NC(=O)O[C@@H]2Cc3c(O)cc(O)cc3O[C@@H]2c2cc(O)c(O)c(O)c2)cc1`: the inhibition was found to be 0.8%.

Regarding `C#CCCCC(=O)O[C@@H]1Cc2c(O)cc(O)cc2O[C@@H]1c1cc(O)c(O)c(O)c1`, the inhibition came to 48.8%.

For the compound `CCCCCCCCCCCCCCCCCCCC(=O)O[C@@H]1Cc2c(O)cc(O)cc2O[C@@H]1c1cc(O)c(O)c(O)c1`, the inhibition came to 47.9%.

For the compound `CC(C)=CC(=O)O[C@@H]1Cc2c(O)cc(O)cc2O[C@@H]1c1cc(O)c(O)c(O)c1`, the inhibition is 36%.

As for `CCCCCCCC(=O)O[C@@H]1Cc2c(O)cc(O)cc2O[C@@H]1c1cc(O)c(O)c(O)c1`, the inhibition was 49.3%.

Compound `C/C=C(\C)C(=O)O[C@@H]1Cc2c(O)cc(O)cc2O[C@@H]1c1cc(O)c(O)c(O)c1` came in with an inhibition of 29.1%.

In the case of `CCCCCC(=O)O[C@@H]1Cc2c(O)cc(O)cc2O[C@@H]1c1cc(O)c(O)c(O)c1`, the inhibition is 46%.

Target in another assay: not listed separately
Put plainly: Inhibition of rat liver microsomal Steroid 5-alpha-reductase after 30 mins by scintillation counting.
Conditions: not given
The method in brief: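 Rat liver microsomes containing both type 1 and type 2 5α-reductase. [³H]T and [³H]DHT spots were separated by TLC, cut out and extracted with ethyl acetate, then counted by liquid scintillation.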
In general, IC50 refers to the midpoint of a concentration-inhibition curve. The low end stands for inhibition by little substance, the high end for a need for much substance. The compound `CCCCCCC/C=C/C(=O)O[C@@H]1Cc2c(O)cc(O)cc2O[C@@H]1c1cc(O)c(O)c(O)c1` displayed an IC50 of 2470 nM.

Regarding `CCCCCCCCCCCCCC(=O)O[C@@H]1Cc2c(O)cc(O)cc2O[C@@H]1c1cc(O)c(O)c(O)c1`, it took 600 nM to reach half-maximal inhibition (IC50).

`CCCCCCCCCC(=O)O[C@@H]1Cc2c(O)cc(O)cc2O[C@@H]1c1cc(O)c(O)c(O)c1` came in with a 50% inhibitory concentration (IC50) of 2940 nM.

Take `CCCCCCCC/C=C\CCCCCCCC(=O)O[C@@H]1Cc2c(O)cc(O)cc2O[C@@H]1c1cc(O)c(O)c(O)c1`: half-maximal inhibition (IC50) was put at 740 nM.

With `O=C(O[C@@H]1Cc2c(O)cc(O)cc2O[C@@H]1c1cc(O)c(O)c(O)c1)c1ccc(Cl)cc1`, half-maximal inhibition (IC50) required 1600 nM.

Turning to `CCCCCCCCCCCC(=O)O[C@@H]1Cc2c(O)cc(O)cc2O[C@@H]1c1cc(O)c(O)c(O)c1`, the IC50 is 770 nM.

`CCCCCCCCCCCCCCCCCC(=O)O[C@@H]1Cc2c(O)cc(O)cc2O[C@@H]1c1cc(O)c(O)c(O)c1` had an IC50 of 730 nM.

As for `CCCCCC/C=C\CCCCCCCC(=O)O[C@@H]1Cc2c(O)cc(O)cc2O[C@@H]1c1cc(O)c(O)c(O)c1`, the IC50 worked out at 480 nM.

`Cc1ccc(C(=O)O[C@@H]2Cc3c(O)cc(O)cc3O[C@@H]2c2cc(O)c(O)c(O)c2)cc1` showed an IC50 of 1320 nM.

In turn, `O=C(O[C@@H]1Cc2c(O)cc(O)cc2O[C@@H]1c1cc(O)c(O)c(O)c1)c1cc(O)c(O)c(O)c1` [EPIGALOCATECHIN GALLATE] displayed an IC50 of 6290 nM.

The compound `CCCCCCCCCCCCCCCC(=O)O[C@@H]1Cc2c(O)cc(O)cc2O[C@@H]1c1cc(O)c(O)c(O)c1` gave an IC50 of 530 nM.

Take `CC(C)=CCC/C(C)=C/C(=O)O[C@@H]1Cc2c(O)cc(O)cc2O[C@@H]1c1cc(O)c(O)c(O)c1`: the IC50 was determined as 2240 nM.

Take `CC1=C(/C=C/C(C)=C/C=C/C(C)=C/C(=O)O[C@@H]2Cc3c(O)cc(O)cc3O[C@@H]2c2cc(O)c(O)c(O)c2)C(C)(C)CCC1`: the IC50 was 760 nM.

In the case of `CC(C)(C)C1CCC(C(=O)O[C@@H]2Cc3c(O)cc(O)cc3O[C@@H]2c2cc(O)c(O)c(O)c2)CC1` (some centres not stated), the IC50 stood at 1190 nM.

`CC/C=C\C/C=C\C/C=C\CCCCCCCC(=O)O[C@@H]1Cc2c(O)cc(O)cc2O[C@@H]1c1cc(O)c(O)c(O)c1` had an IC50 of 780 nM.

Source of the values: ChEMBL document CHEMBL1629427, “Synthesis and structure-activity relationship of 3-O-acylated (-)-epigallocatechins as 5α-reductase inhibitors” (Eur J Med Chem, 2010).
